Consider 34 compounds from ChEMBL document CHEMBL3352101, “Synthesis and inhibitory activity on hepatitis C virus RNA replication of 4-(1,1,1,3,3,3-hexafluoro-2-hydroxy-2-propyl)aniline analogs” (Bioorg Med Chem Lett, 2014).

Data set [1] has as its system Hepatitis C virus. As to the kind of experiment: Inhibition of HCV RNA replication in human Li23 cells (ORL8 system) by renilla luciferase reporter gene based replication assay. The class given is functional, organism-based, Hepacivirus hominis. Background: In a reporter assay the amount or activity of a reporter protein is the signal.
A short description of data set [2]: Selectivity index, ratio of CC50 against human Li23 cells to EC50 against HCV RNA replication in human Li23 cells. The essentials: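 SI was calculated as CC50/EC50. CC50 in Li23 cells came from a WST-1 assay. EC50 came from the ORL8 genome-length HCV RNA Renilla luciferase replication assay. All assays were done in triplicate.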
Data set [3] in a line: Cytotoxicity against human Li23 cells by WST assay.
For data set [4], the system named is Hepatitis C virus. As to the kind of experiment: Inhibition of HCV RNA replication in human Li23 cells (ORL8 system) at 5 uM in presence of 10 to 200 uM vitamin E by renilla luciferase reporter gene based replication assay. Type of data set: functional, organism-based. The settings on record: Hepacivirus hominis. The essentials:
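Genome-length HCV RNA replication was measured by Renilla luciferase in ORL8 (Li23) cells. Vitamin E was given at various concentrations, with the test compound absent or present at 5 µM. Assays were done in triplicate.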

The next data set deals with Li23. The data set is described as follows: Induction of ROS generation in human Li23 cells (ORL8 system). The class given is functional, cell-based. The essentials:
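ROS production in the ORL8 genome-length HCV RNA replicon system (Li23 cells) was measured by FACS analysis at a series of compound concentrations.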

The subject of data set [5] is Hepatitis C virus. As to the kind of experiment: Potentiation of 1 IU/mL IFN-alpha-induced inhibition of HCV RNA replication in human Li23 cells (ORL8 system) by renilla luciferase reporter gene based replication assay. Type of data set: functional, organism-based. The note with it: Hepacivirus hominis. The method, boiled down:
(§1)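 Genome-length HCV RNA replication was read by Renilla luciferase in ORL8 (Li23) cells. Increasing compound concentrations were combined with IFN-α alone (1 IU/mL) or with IFN-α plus ribavirin (1 IU/mL + 6.3 µM; 4 IU/mL + ribavirin also tested). Assays were done in triplicate.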

Data set [6] deals with Hepatitis C virus. As to the kind of experiment: Potentiation of 1 IU/mL IFN-alpha and 6.3 uM ribavirin-induced inhibition of HCV RNA replication in human Li23 cells (ORL8 system) by renilla luciferase reporter gene based replication assay. The class given is functional, organism-based. The note with it: Hepacivirus hominis. The essentials: as §1
The test system of data set [7] is Hepatitis C virus. The data set is described as follows: Inhibition of HCV RNA replication in human HuH7 cells (OR6 system) by renilla luciferase reporter gene based replication assay. The settings on record: Huh-7. The class given is functional, organism-based, Hepacivirus hominis. The method, boiled down:
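The OR6 system carries genome-length HCV RNA with a Renilla luciferase reporter in HuH-7 hepatoma cells. Replication inhibition was measured and EC50 determined from runs done in triplicate.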

Data set [8] deals with Hepatitis C virus. The data set is described as follows: Inhibition of HCV RNA replication in human Li23 cells (ORL8 system) in presence of 1 IU/mL IFN-alpha by renilla luciferase reporter gene based replication assay. Type of data set: functional, organism-based. The settings on record: Hepacivirus hominis. The method, boiled down: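 Li23 human hepatoma cells carrying replicating genome-length HCV RNA with a Renilla luciferase reporter (ORL8). Test compound given at a range of concentrations together with IFN-alpha at 1 IU/mL, with a vehicle control. HCV RNA replication read as luciferase reporter activity. Assays run in triplicate.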

The structures appear in SMILES notation. Active and inactive are the calls of the source. The calls are words filed in the database; no cut-off is given here. Bounds are passed on as bounds.

As usually defined, the EC50 is the concentration needed to bring the measured effect to its halfway point. What is called CC50 is the concentration that lowers cell viability or growth by half. Compound `CC(=O)N(C)c1ccc(C(O)(C(F)(F)F)C(F)(F)F)cc1` gave an EC50 in the data set with Hepatitis C virus [1] of 14 µM. Further, the “Ratio CC50/EC50” value in [2] is 2.9. The compound also returned a CC50 in data set [3] of 40 µM.
Taken in the same sequence, the figures for `Cc1ccc(C(=O)N(C)c2ccc(C(O)(C(F)(F)F)C(F)(F)F)cc2)cc1` were 10 µM, 2.6 and 26 µM.
In the same order, the values of `CN(C(=O)c1cccs1)c1ccc(C(O)(C(F)(F)F)C(F)(F)F)cc1` are 2.6 µM, 13 and 33 µM.
Taken in the same sequence, the figures for `Cc1cc(C(O)(C(F)(F)F)C(F)(F)F)ccc1N(C)C(=O)c1ccccc1` were 1.7 µM, 5.3 and 9 µM.
Regarding `CCCN(C(=O)c1ccccc1)c1ccc(C(O)(C(F)(F)F)C(F)(F)F)cc1`, the midpoint of the response in the data set on Hepatitis C virus [1], the EC50, lay at 3.5 µM. In data set [2], the “Ratio CC50/EC50” value came to 4.3. In [3], half-maximal cytotoxicity (CC50) was put at 15 µM.
Taken in the same sequence, the figures for `O=C(Nc1ccc(C(O)(C(F)(F)F)C(F)(F)F)cc1)c1ccccc1` were 4.1 µM, 2.9 and 12 µM.
As for `CN(C(=O)Nc1ccccc1)c1ccc(C(O)(C(F)(F)F)C(F)(F)F)cc1`, in the data set on Hepatitis C virus [1], the EC50 came out at 5.7 µM. In [3], the CC50 was > 20 µM.
For `CN(c1ccc(C(O)(C(F)(F)F)C(F)(F)F)cc1)S(=O)(=O)c1ccccc1`, the inhibition result in the data set on Hepatitis C virus [4] was “inactive”. Further, the Activity result with Li23, in the data set with Hepatitis C virus [5] and with Hepatitis C virus [6] was “Dose-dependent effect” throughout. In the data set on Hepatitis C virus [1], a half-maximal effect (EC50) was put at 0.19 µM. For the same compound, the IC60 with Hepatitis C virus [1] worked out at 5 µM. In data set [2], the “Ratio CC50/EC50” value worked out at 84. In data set [3], the CC50 worked out at 16 µM.
In the data set on Hepatitis C virus [1], `CCN(C(=O)c1ccccc1)c1ccc(C(O)(C(F)(F)F)C(F)(F)F)cc1` had an EC50 of 0.78 µM. In [2], the “Ratio CC50/EC50” value is listed as 24. In addition, in data set [3], the CC50 worked out at 19 µM.
Taken in the same sequence, the figures for `COc1ccc(S(=O)(=O)N(C)c2ccc(C(O)(C(F)(F)F)C(F)(F)F)cc2)cc1` were 1.4 µM, 5.6 and 7.9 µM.
Turning to `CN(C(=O)c1ccccc1)c1ccccc1C(O)(C(F)(F)F)C(F)(F)F`, in the data set on Hepatitis C virus [1], the EC50 is > 20 µM. For the same compound, the CC50 in data set [3] was > 20 µM.
Regarding `CN(C(=O)C1CCCCC1)c1ccc(C(O)(C(F)(F)F)C(F)(F)F)cc1`, a half-maximal effect in the data set on Hepatitis C virus [1] (EC50) was put at 0.23 µM. In addition, the “Ratio CC50/EC50” value in data set [2] worked out at 87. In addition, the CC50 in data set [3] was determined as 20 µM.
In the case of `CN(C(=O)c1ccccn1)c1ccc(C(O)(C(F)(F)F)C(F)(F)F)cc1`, in the data set on Hepatitis C virus [1], the EC50 was > 100 µM. Moreover, the CC50 in data set [3] is > 100 µM.
In turn, `Cc1ccccc1S(=O)(=O)N(C)c1ccc(C(O)(C(F)(F)F)C(F)(F)F)cc1` showed an EC50 in the data set with Hepatitis C virus [1] of 0.36 µM. Further, the “Ratio CC50/EC50” value in data set [2] was 33. This compound also displayed a CC50 in [3] of 12 µM.
In the same order, the values of `CN(C(=O)c1cccnc1)c1ccc(C(O)(C(F)(F)F)C(F)(F)F)cc1` are 45 µM, 1.4 and 63 µM.
For the compound `CN(C(=O)Cc1ccccc1)c1ccc(C(O)(C(F)(F)F)C(F)(F)F)cc1`, the EC50 with Hepatitis C virus [1] was > 100 µM. Moreover, it took 27 µM to reach half-maximal cytotoxicity in [3] (CC50).
Turning to `CN(C(=O)c1ccccc1)c1ccc(C(O)(C(F)(F)F)C(F)(F)F)cc1`, the EC50 in the data set with Hepatitis C virus [7] was > 20 µM; in the data set with Hepatitis C virus [1] it was 0.32 µM. Besides, the “Ratio CC50/EC50” value in data set [2] is on record as 203. In data set [3], this compound returned a CC50 of 65 µM.
On to `CCCC(=O)N(C)c1ccc(C(O)(C(F)(F)F)C(F)(F)F)cc1`, for which the EC50 in the data set on Hepatitis C virus [1] turned out to be 3.8 µM. Moreover, the CC50 in [3] is > 100 µM.
In the data set on Hepatitis C virus [1], `CN(C(=O)c1ccsc1)c1ccc(C(O)(C(F)(F)F)C(F)(F)F)cc1` came in with an EC50 of 17 µM. For the same compound, the “Ratio CC50/EC50” value in [2] is recorded as 2.6. The compound further came in with a CC50 in data set [3] of 44 µM.
In turn, `CN(c1ccc(C(O)(C(F)(F)F)C(F)(F)F)cc1)S(=O)(=O)c1cccc(F)c1` had an EC50 in the data set on Hepatitis C virus [1] of 0.36 µM. Moreover, the “Ratio CC50/EC50” value in [2] was 53. Half-maximal cytotoxicity in data set [3] (CC50) was put at 19 µM.
In the same order, the values of `CCCCC(=O)N(C)c1ccc(C(O)(C(F)(F)F)C(F)(F)F)cc1` are 2.3 µM, 11 and 26 µM.
Consider `CN(c1ccc(C(O)(C(F)(F)F)C(F)(F)F)cc1)S(=O)(=O)c1ccccc1Br`, for which the EC50 in the data set with Hepatitis C virus [1] is 0.5 µM. For the same compound, the “Ratio CC50/EC50” value in data set [2] worked out at 18. For the same compound, in data set [3], the CC50 was found to be 9.1 µM.
Consider `NC(=O)c1ncn([C@@H]2O[C@H](CO)[C@@H](O)[C@H]2O)n1` [RIBAVIRIN], for which the inhibition result in the data set on Hepatitis C virus [8] was “Active”. The EC50 in the data set on Hepatitis C virus [1] turned out to be 8.7 µM.
The compound `CN(c1ccc(C(O)(C(F)(F)F)C(F)(F)F)cc1)S(=O)(=O)c1ccccc1Cl` returned an EC50 in the data set on Hepatitis C virus [1] of 0.17 µM. Moreover, in data set [2], the “Ratio CC50/EC50” value was 88. In data set [3], this compound had a CC50 of 15 µM.
Taken in the same sequence, the figures for `Cc1ccccc1C(=O)N(C)c1ccc(C(O)(C(F)(F)F)C(F)(F)F)cc1` were 17 µM, 2.2 and 38 µM.
For the compound `O=C(c1ccccc1)N(Cc1ccccc1)c1ccc(C(O)(C(F)(F)F)C(F)(F)F)cc1`, the EC50 in the data set on Hepatitis C virus [1] is 2.9 µM. Also, in [2], the “Ratio CC50/EC50” value turned out to be 2.6. Also, in [3], the CC50 is 7.5 µM.
In the same order, the values of `Cc1ccc(S(=O)(=O)N(C)c2ccc(C(O)(C(F)(F)F)C(F)(F)F)cc2)cc1` are 0.44 µM, 34 and 15 µM.
Take `Cc1cccc(S(=O)(=O)N(C)c2ccc(C(O)(C(F)(F)F)C(F)(F)F)cc2)c1`: the EC50 in the data set with Hepatitis C virus [1] was found to be 0.35 µM. Moreover, the “Ratio CC50/EC50” value in data set [2] is 31. The CC50 in data set [3] stood at 11 µM.
Take `CN(C(=O)c1ccccc1)c1ccc(C(OCCO)(C(F)(F)F)C(F)(F)F)cc1`: in the data set on Hepatitis C virus [1], the response was half-maximal at 11 µM (EC50). The CC50 in data set [3] is > 20 µM.
For `CN(Cc1ccccc1)c1ccc(C(O)(C(F)(F)F)C(F)(F)F)cc1`, in the data set with Hepatitis C virus [1], the EC50 came out at 3 µM. Further, the “Ratio CC50/EC50” value in data set [2] is 4.3. The same compound had a CC50 in data set [3] of 13 µM.
In turn, `CN(C(=O)C12CC3CC(CC(C3)C1)C2)c1ccc(C(O)(C(F)(F)F)C(F)(F)F)cc1` showed an EC50 in the data set with Hepatitis C virus [1] of 1 µM. The “Ratio CC50/EC50” value in [2] is 17. In [3], this compound had a CC50 of 17 µM.
Taken in the same sequence, the figures for `Cc1cccc(C(=O)N(C)c2ccc(C(O)(C(F)(F)F)C(F)(F)F)cc2)c1` were 5.8 µM, 3.4 and 20 µM.
Regarding `Cc1cc(N(C)C(=O)c2ccccc2)ccc1C(O)(C(F)(F)F)C(F)(F)F`, in the data set on Hepatitis C virus [1], the EC50 was > 100 µM. Besides, the CC50 in [3] stood at 87 µM.
`COc1cccc(S(=O)(=O)N(C)c2ccc(C(O)(C(F)(F)F)C(F)(F)F)cc2)c1`: the midpoint of the response in the data set with Hepatitis C virus [1], the EC50, lay at 2.1 µM. The “Ratio CC50/EC50” value in [2] is listed as 6.2. The compound also displayed a CC50 in data set [3] of 13 µM.
